Measured values of several laboratories.
Lines come from different studies, so protocols differ.
CHEK2: Serine/threonine-protein kinase Chk2 (CHEK2, Homo sapiens, UniProt O96017)
CHEK2 I157T: Serine/threonine-protein kinase Chk2 (CHEK2, Homo sapiens, UniProt O96017, I157T)

| Compound | target | test | conditions | quantity | value |
| --- | --- | --- | --- | --- | --- |
| Cc1ccc(Nc2nccc(N(C)c3ccc4c(C)n(C)nc4c3)n2)cc1S(N)(=O)=O | CHEK2 | enzyme activity, inhibitor | 0.3 µM | inhibition | -13% |
| Cn1c2c(c3ccc(Cl)c(Cl)c31)C(C#N)C1(CCCC1)NC2=O (stereo not shown) | CHEK2 | thermal stability, DSF | 10 µM | ΔTm | 0 °C |
| O=C1NC(=O)c2c1c1c3ccccc3[nH]c1n1cncc21 | CHEK2 | cell-free assay | 0.5 µM | remaining signal | 21.2% |
| Cc1cnc(NC2CCOCC2)nc1-n1cnc(C(=O)NC(CN)c2cc(F)cc(Cl)c2)c1 (stereo not shown) | CHEK2 I157T | enzyme activity, inhibitor, radiometric | 1 µM | remaining activity | 82% |
| C[C@H](c1ccc(F)cc1)N(Cc1cccc(C(=O)O)c1)C(=O)c1cnc2ccccc2c1 | CHEK2 | cell-free assay, competition with immobilised ligand | 1 µM | remaining binding | 91% |
| COc1cc(/C=C/C(=O)CC(=O)/C=C/c2ccc(O)c(OC)c2)ccc1O | CHEK2 | enzyme activity, inhibitor | 1 µM | activity vs control | 68% |
| Cc1cc(NC(=O)c2cccc3cc(-c4cccc5[nH]nc(N)c45)ccc23)ccc1F | CHEK2 I157T | enzyme activity, inhibitor | 0.1 µM | activity vs control | 72% |
| CN([C@@H]1CCc2c(CC(=O)O)c3cc(S(C)(=O)=O)ccc3n2C1)S(=O)(=O)c1ccc(F)cc1 | CHEK2 | cell-free assay, competition with immobilised ligand | 1 µM | remaining binding | 100% |
| CCC1(CC)NC(=O)c2c(c3ccc(Cl)c(Cl)c3n2C)C1C#N (stereo not shown) | CHEK2 | thermal stability, DSF | 10 µM | ΔTm | -0.2 °C |
| Cc1ccc(NC(=O)c2ccc(CN3CCN(C)CC3)cc2)cc1Nc1nc(-c2cccnc2)cs1 | CHEK2 | cell-free assay | 0.5 µM | remaining signal | 101% |
| CNC(=O)c1cc(Oc2ccc(NC(=O)Nc3ccc(Cl)c(C(F)(F)F)c3)cc2)ccn1 | Serine/threonine-protein kinase Chk2 (CHEK2, Homo sapiens, UniProt O96017, R145W) | enzyme activity, inhibitor | 10 µM | inhibition | 0% |
| CC(C)CC(=O)N1CCc2nc(-c3ccc(Br)cc3)nc(N(C)Cc3ccccc3)c2C1 | CHEK2 | cell-free assay, competition with immobilised ligand | 0.1 µM | remaining binding | 100% |
| O=C1NC(=O)c2cc(Nc3ccc(F)cc3)c(Nc3ccc(F)cc3)cc21 | CHEK2 | cell-free assay | 0.5 µM | remaining signal | 94.3% |
| Nc1c(C(=O)NCc2ccc(C(=O)NCCCC3CCCCC3)cc2)cnn1-c1ccccc1 | CHEK2 | cell-free assay, competition with immobilised ligand | 0.1 µM | remaining binding | 88% |
| Cn1c2c(c3ccccc31)C(C#N)C(C)(C)NC2=O (stereo not shown) | CHEK2 | thermal stability, DSF | 10 µM | ΔTm | 0.8 °C |
| CN(C)CC#Cc1ccc(OCCCc2sc(N3CCc4cccc(C(=O)Nc5nc6ccccc6s5)c4C3)nc2C(=O)O)c(F)c1 | CHEK2 | cell-free assay, competition with immobilised ligand | 1 µM | remaining binding | 100% |
| C#Cc1cccc(Nc2ncnc3cc(OCCOC)c(OCCOC)cc23)c1 | CHEK2 | cell-free assay | 0.5 µM | remaining signal | 100% |
| Cc1noc([C@H]2C[C@@H](c3ccc(C(F)(F)F)cc3)CN(C(=O)N3CCS(=O)(=O)C3)C2)n1 | CHEK2 | cell-free assay, competition with immobilised ligand | 1 µM | remaining binding | 100% |
| CC1(C)NC(=O)c2[nH]c3c(Cl)c(Cl)ccc3c2C1C#N (stereo not shown) | CHEK2 | thermal stability, DSF | 10 µM | ΔTm | -0.1 °C |
